Assay results published in ChEMBL document CHEMBL4613251, “Meliponamycins: Antimicrobials from Stingless Bee-Associated Streptomyces sp” (J Nat Prod, 2020).
pIC50: −log10 of the molar value. Blank lines part the entries; values can stand above or below the compound they belong to.

Columns and labels:
Paenibacillus larvae = test: Antibacterial activity against Paenibacillus larvae ATCC 9545 assessed as reduction in microbial growth by CLSI based broth microdilution method; type: functional
Outline: (§1)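 MIC by broth microdilution following CLSI guidelines; strains propagated in ISP-2 medium. Compounds added from a 0.125 mg/mL DMSO stock, highest final concentration 6.9 μg/mL, then serial 2-fold dilutions with DMSO diluted alongside. Tetracycline served as positive control for both strains.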

Staphylococcus aureus = test: Antibacterial activity against Staphylococcus aureus INCAS0039 assessed as reduction in microbial growth by CLSI based broth microdilution method; type: functional; outline: as §1
Leishmania infantum = test: Antileishmanial activity against intracellular amastigote stage of Leishmania infantum MHOM/MA/67/ITMAP-263 infected in THP1 cells after 120 hrs by giemsa-staining based inverted microscopic mehod; type: functional, organism-based; conditions: MHOM/MA/67/ITMAP-263, THP-1, 120 h
Outline: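 THP-1 monocytes seeded at 2 × 10^4/well and differentiated to macrophages with 20 ng/mL PMA for 72 h (37 °C, 5% CO2). They were then infected with late-stage promastigotes (2 × 10^5/well; promastigotes grown in M199 + 10% FCS, 28 °C). Extracellular parasites were removed after 24 h, and 2-fold serial dilutions from 10 mM DMSO stocks were added for 120 h. Cells were methanol-fixed and Giemsa-stained, and amastigotes per macrophage were counted microscopically as % of untreated control. IC50 from a variable-slope fit; n = 2 biological replicates; miltefosine control.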

THP-1 = test: Cytotoxicity against human THP1 cells assessed as reduction in cell viability after 120 hrs by alamar blue assay; type: cell-based; conditions: THP-1, 120 h
Outline: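 THP-1 cells were seeded at 2 × 10^4/well in RPMI-1640 + 10% FCS with 20 ng/mL PMA and differentiated for 72 h (37 °C, 5% CO2). Serial 2-fold dilutions from 10 mM DMSO stocks were added for 120 h. Alamar Blue was then added for 3 h, and fluorescence was read at ex 536 / em 588 nm as % of untreated control. n = 2 biological replicates; doxorubicin control.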

MIC (Staphylococcus aureus): 0.05 µg/mL
Structure (SMILES): CN(C)[C@@H]1C(O)=C(C(N)=O)C(=O)[C@@]2(O)C(O)=C3C(=O)c4c(O)cccc4[C@@](C)(O)[C@H]3C[C@@H]12 [TETRACYCLINE]
MIC (Paenibacillus larvae): 7.76 µM

pIC50 (Leishmania infantum): 5.62
Structure (SMILES): CCCCCCCCCCCCCCCCOP(=O)([O-])OCC[N+](C)(C)C [MILTEFOSINE]

Structure (SMILES): COc1cccc2c1C(=O)c1c(O)c3c(c(O)c1C2=O)C[C@@](O)(C(=O)CO)C[C@@H]3O[C@H]1C[C@H](N)[C@H](O)[C@H](C)O1 [DOXORUBICIN]
pIC50 (THP-1): 5.74
